PGE2 EP2 inh: inhibitors of human EP2 prostaglandin E2 receptor. P43116. inhibition, % at 25 µM. hit rate 0.52% among 260,000. C6 glioma cells expressing human EP2, cAMP TR-FRET; cells stimulated with saturating PGE2. AID 1422;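 active means percent inhibition above 40 after rounding to a whole number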;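 further: rat C6 glioma host cells with rolipram phosphodiesterase inhibitor present; the protocol text gives 20 µM as final concentration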
FXIIa inh 1536: blocks human coagulation factor XIIa protease activity; purified FXIIa, Boc-QGR-AMC fluorogenic substrate, 2 h; hit rate 0.3% among 220,000; inhibition, % at 5 µM; in the data active means inhibition above about 40%;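 further: 0% = enzyme with no compound and 100% = blank without enzyme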
FXIa inh: blocks human coagulation factor XIa protease activity | purified FXIa, Boc-Glu-Ala-Arg-AMC fluorogenic substrate | inhibition, % at 5 µM | hit rate 0.14% among 220,000 | AID 798;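 active means inhibition of at least 40%; inactive means inhibition below 40%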;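 further: fluorescence of freed AMC excited at 355 nm; 0% = enzyme without compound and 100% = no enzyme blank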
Target sequence (P03951 19-387 limits assumed): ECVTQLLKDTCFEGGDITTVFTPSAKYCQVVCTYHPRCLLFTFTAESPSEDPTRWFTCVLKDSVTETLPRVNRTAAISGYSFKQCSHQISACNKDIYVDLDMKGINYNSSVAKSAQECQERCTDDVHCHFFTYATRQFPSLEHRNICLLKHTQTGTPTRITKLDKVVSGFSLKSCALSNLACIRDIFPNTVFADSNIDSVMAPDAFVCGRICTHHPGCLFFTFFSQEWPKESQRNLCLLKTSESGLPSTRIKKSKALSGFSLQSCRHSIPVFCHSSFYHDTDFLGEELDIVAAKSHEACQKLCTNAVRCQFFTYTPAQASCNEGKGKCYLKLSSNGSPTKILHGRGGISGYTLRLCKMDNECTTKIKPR
Target sequence (P03951 388-625 limits assumed): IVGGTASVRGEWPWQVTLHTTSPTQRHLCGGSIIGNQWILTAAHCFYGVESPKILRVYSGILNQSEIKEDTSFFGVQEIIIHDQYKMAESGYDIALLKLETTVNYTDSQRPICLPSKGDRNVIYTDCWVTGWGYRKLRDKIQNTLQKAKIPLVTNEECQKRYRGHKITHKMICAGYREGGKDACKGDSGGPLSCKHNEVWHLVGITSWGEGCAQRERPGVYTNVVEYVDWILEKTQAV
thrombin 1536: thrombin (human) inhibition; inhibition, % at 5 µM; alpha-thrombin, Boc-VPR-AMC fluorogenic substrate cleavage; hit rate 0.26% among 220,000; AID 1046; P00734;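 active means inhibition at or above 40%; inactive means inhibition below 40%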;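 further: 0% = enzyme with no compound and 100% = wells without enzyme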
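System: human alpha-thrombin protein; Compound dosing: one concentration per compound, 5 µM, with 0.2% DMSO; Timing: reaction at room temperature; Technique: AMC fluorescence, 355/460 nm; Controls: enzyme without compound as high, wells lacking enzyme as low.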
EP2 modulator: modulators of human EP2 prostaglandin E2 receptor. EP2-expressing cells, cAMP HTRF FRET, PGE2 co-stimulation. hit rate 0.83% among 260,000. P43116. induction, % at 25 µM. AID 940;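 active means compounds whose cAMP rise, as percent of the full-agonist control response, exceeds 60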;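 further: rat C6 glioma line stably carrying human EP2 under a CMV promoter; the protocol text gives 20 µM as final concentration; 100% = response of wells given 1 µM PGE2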
KLK5 inh: inhibitors of human kallikrein 5. Q9Y337. recombinant hK5, fluorogenic AMC substrate cleavage. inhibition, % at 5 µM. hit rate 0.59% among 210,000. AID 873;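 active means inhibition of 40% or more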;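 further: 0% = enzyme controls without compound and 100% = no-enzyme blanks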
Active calls of the source: *; nt = no result given; ! = not active in a repeat. Shown are actives, neighbours in structure and some others; about 2.1% of the full set was active somewhere.

SMILES	PGE2 EP2 inh	FXIIa inh 1536	FXIa inh	thrombin 1536	EP2 modulator	KLK5 inh
COc1cccc(NC(=O)C(Cc2c[nH]c3ccccc23)NC(=O)Oc2ccccc2)c1 (stereo not given)	8	nt	nt	nt	-23	nt
O=C(CSc1ccncc1)N1CCC(c2ccnc3nc(C(F)(F)F)nn23)CC1	nt	nt	nt	nt	-11	nt
COc1cc(NC(=O)CSc2nnnn2C)cc(OC)c1	11	nt	nt	nt	-24	nt
CCCCc1c(C)nc2ccc(Br)cc2c1SCCC#N	12	7	10	99*	56	47*
OCCCCCN=c1cc(-c2ccccc2)oc2ccc(Cl)cc12	13	13	6	60*	-3	69*
Cc1cccc2cc(C(c3nnnn3C3CCCCC3)N3CCc4ccccc43)c(=O)[nH]c12 (stereo not given)	4	nt	nt	nt	108*	nt
CCOC(=O)c1ccc(NC(=O)NC2CCN(CC(=O)NCc3ccc4c(c3)OCO4)CC2)cc1	8	14	10	43*	-23	30
CC(C)c1cc(C(F)(F)F)nc(NNc2nc(C(C)C)cc(C(F)(F)F)n2)n1	48*	nt	nt	nt	42	nt
Cc1ccc2[nH]c(=O)c(CN(Cc3ccccc3)Cc3nnnn3C3CCCC3)cc2c1	9	-17	-7	-2	57	-9
COc1ccc(-c2noc(CN(C)S(=O)(=O)c3ccccc3)n2)cc1OC	10	nt	nt	nt	nt	nt
Cc1cc(N/N=C/c2ccccc2O)nc(-c2ccccc2O)n1	60*	5	9	-6	-57	-17
C=CCn1c(SCC(=O)c2cc(C)n(CCOC)c2C)nc2sc(C)c(C)c2c1=O	42*	1	-12	-6	-39	11
CCOC(=O)c1cc2occc2n1Cc1ccc(F)cc1	13	10	-9	-6	85*!	10
CN(C)c1ncc(S(=O)(=O)c2ccccc2)c(-c2ccc(Cl)cc2Cl)n1	nt	-6	-8	-3	65*	0
C=CCSc1nc(C)c(CC=C)c(=O)[nH]1	3	53*	30	0	3	2
CCCOc1ccc(-c2csc(NC(C)=O)n2)cc1	11	nt	nt	nt	17	nt
Clc1ccc2oc(-c3ccccc3)cc(=NCCCN3CCOCC3)c2c1	7	17	10	52*	-49	34
CC(=O)c1ccc(OCC(O)Cn2c(C)[n+](C)c3ccccc32)cc1 (stereo not given)	12	nt	nt	nt	1	nt
COc1cc(CC(=O)Nc2nccs2)cc(OC)c1OC	7	3	-1	5	-14	43*
Cc1ccc(SCN2CCCCC2)cc1 (tested in a mixture with another compound)	52*	nt	nt	nt	26	nt
NNC(=O)c1cccc(Cn2cc(Br)c([N+](=O)[O-])n2)c1	4	6	1	-2	-7	1
COc1ccc(-c2ncccc2OC(=O)C23CC4CC(CC(C4)C2)C3)cc1	3	-1	3	18	16	60*
CCN(CC)S(=O)(=O)c1ccc(Cl)c(NC(=O)c2ccccc2C)c1	9	12	14	-3	63*	-3
Oc1cc(O)c2c(c1)O[C@@H](c1ccc(O)c(O)c1)[C@H](O[C@@]1(c3cc(O)c(O)c(O)c3)Oc3cc(O)cc(O)c3[C@H](O)[C@H]1O)C2	57*	nt	nt	nt	12	nt
O=C1C=C(NCCc2cc(Br)c(O)c(Br)c2)C(=O)c2ncccc21	104*	nt	nt	nt	-49	nt
SMILES	PGE2 EP2 inh	FXIIa inh 1536	FXIa inh	thrombin 1536	EP2 modulator	KLK5 inh
CCS(=O)(=O)N1CCC[C@H](Cn2nc(-c3cccs3)ccc2=O)C1	5	nt	nt	nt	-8	nt
COC(=O)[C@@H]1CN(C(=O)Cc2ccc(F)cc2)C[C@H]1c1ccc(OC)cc1	nt	nt	nt	nt	-8	nt
NC(=O)C1CCN(C(=O)Cn2ncc3cccn3c2=O)CC1	12	nt	nt	nt	-25	nt
COc1ccccc1NC(=O)Nc1nn(C)c2cccc(OC)c12	12	4	-3	-6	75*	0
Cc1nc2cc(Cl)c(NC(=O)C3CCCCC3)cc2c(=O)n1Cc1ccccc1	5	nt	nt	nt	106*	nt
COc1ccc([C@@H]2C[C@H](C(=O)NC3CCCCC3)N(C)S(=O)(=O)N2)cc1OC	nt	nt	nt	nt	4	nt
COc1cccc2sc(N(C)c3ccccc3)nc12	7	26	15	-3	-5	-7
CCOC(=O)c1cc(C)sc1NC(=S)Nc1ccccc1	9	12	4	-1	65*	-3
O=C(c1ccc(N2CCCC2=O)cc1)N1CCCCCC1	16	57*	32	-7	5	-12
O=c1[nH]c2cc3c(cc2cc1C(c1nnnn1C1CCCCC1)N1CCOCC1)OCCO3 (stereo not given)	8	nt	nt	nt	0	nt
CCCc1cc(=O)[nH]c(Nc2nc(C)c3cc(C)ccc3n2)n1	9	nt	nt	nt	-37	nt
O=C(NCCCn1ccnc1)c1cc2nc(-c3ccco3)cc(C(F)(F)F)n2n1	10	nt	nt	nt	-30	nt
COC(=O)c1cc2c(C)c(C)c3ccccn3c-2c1C(=O)OC	25	-3	7	-2	-7	-13
O=C(CSc1nnc(-c2ccccc2)c(-c2ccccc2)n1)Nc1ccc(Br)cn1	6	28	23	62*	10	2
Cc1ccc(C)c2[nH]c(=O)c(CN(CCO)C(=S)NC3CCCCC3)cc12	5	nt	nt	nt	-41	nt
Cn1c(N)nc2c(nc(OCc3ccccc3)n2[C@H]2O[C@H](CO)[C@@H](O)[C@@H]2O)c1=O	57*	nt	nt	nt	25	nt
COc1ccc(CN(Cc2cncn2C)CC2CCCO2)c(OC)c1OC (stereo not given)	9	nt	nt	nt	19	nt
CCN(CC)CCN(Cc1cc2ccc(C)cc2[nH]c1=O)C(=S)NC1CCCCC1	9	nt	nt	nt	-13	nt
O=C(NCCN1CCc2ccccc2C1)C1CC(=O)N(C2CCCC2)C1 (stereo not given)	16	73*	5	0	28	2
CCCc1nn(CC(=O)NCCOC)c(=O)c2cc3ccsc3n12	nt	nt	nt	nt	-14	nt
COC(=O)c1sc(-c2cccs2)cc1NC(=O)/C=C/C(=O)O	63*	12	6	0	-110	5
CN1CCN(Cc2nc3ccccc3c(=O)n2Cc2nc(-c3ccc([N+](=O)[O-])cc3)cs2)CC1	49*	-3	-7	37	-22	13
Cc1cccc(NC(=O)c2sc(NC(=O)C(C)C)c(C#N)c2C)c1C	10	nt	nt	nt	-26	nt
CC1=N[C@@](C)(COC(=O)[C@]2(C)N[C@](C)(CO)CO2)COC1=O	48*	nt	nt	nt	32	nt
O=C(CCC1CCCN(C(=O)C2(c3ccccc3)CC2)C1)N1CCN(c2ccccn2)CC1 (stereo not given)	11	9	-4	96*	5	0
CCCCOCCCNC(=O)C1CCCCC1	12	10	7	13	-2	41*
C=C1C(=O)C=C2CN(C(=O)c3ccccc3)[C@@](Cc3ccc(F)cc3)(C(=O)OC)[C@@H]12	92*	16	5	1	-44	-4
Cc1cc(Cl)ccc1NC(=O)CN1C(=O)c2ccccc2S1(=O)=O	13	nt	nt	nt	-37	nt
O=C(/C=C/c1ccc(Cl)cc1Cl)c1ccc2c(c1)OCCO2	10	nt	nt	nt	-60	nt
